According to ChEMBL document CHEMBL2040709, “Synthesis, antidepressant and antimicrobial activities of some novel stearic acid analogues” (2012):

Experiments:
Type in all cases: functional
[1] = system: Bacillus subtilis; assay: Antibacterial activity against Bacillus subtilis at 1000 ug/ml after 24 hrs by agar disc diffusion method; settings: read-out: DIZ
In short: (§1)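 Agar disc diffusion on nutrient agar plates surface-spread with standard inoculum ([…], 0.5 McFarland). Whatman No.1 paper discs (6 mm, dry-heat sterilised 140 °C, 1 h) were soaked in test compound at two concentrations (500 and 1000, as tabulated). DMSO-only discs and solvent/growth controls were included. Plates were inverted and incubated 24 h at 37 °C. Zones of inhibition were measured, and percentage potency was calculated per Indian Pharmacopoeia.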

[2] = system: Pseudomonas aeruginosa; assay: Antibacterial activity against Pseudomonas aeruginosa at 1000 ug/ml after 24 hrs by agar disc diffusion method; settings: read-out: DIZ; in short: as §1
[3] = system: Escherichia coli; assay: Antibacterial activity against Escherichia coli at 500 ug/ml after 24 hrs by agar disc diffusion method; settings: read-out: DIZ; in short: as §1
[4] = system: Staphylococcus aureus; assay: Antibacterial activity against Staphylococcus aureus at 500 ug/ml after 24 hrs by agar disc diffusion method; settings: read-out: DIZ; in short: as §1
[5] = system: Staphylococcus aureus; assay: Antibacterial activity against Staphylococcus aureus at 1000 ug/ml after 24 hrs by agar disc diffusion method; settings: read-out: DIZ; in short: as §1
[6] = system: Bacillus subtilis; assay: Antibacterial activity against Bacillus subtilis at 500 ug/ml after 24 hrs by agar disc diffusion method; settings: read-out: DIZ; in short: as §1
[7] = system: Escherichia coli; assay: Antibacterial activity against Escherichia coli at 1000 ug/ml after 24 hrs by agar disc diffusion method; settings: read-out: DIZ; in short: as §1
[8] = system: Pseudomonas aeruginosa; assay: Antibacterial activity against Pseudomonas aeruginosa at 500 ug/ml after 24 hrs by agar disc diffusion method; settings: read-out: DIZ; in short: as §1
[9] = system: Candida albicans; assay: […] at 500 to 1000 ug/ml after 24 hrs by agar disc diffusion method; in short: as §1
[10] = system: Staphylococcus aureus; assay: Antibacterial activity against Staphylococcus aureus at 500 to 1000 ug/ml after 24 hrs by agar disc diffusion method; in short: as §1
[11] = system: Bacillus subtilis; assay: Antibacterial activity against Bacillus subtilis at 500 to 1000 ug/ml after 24 hrs by agar disc diffusion method; in short: as §1
[12] = system: Mus musculus; assay: Antidepressant activity in Swiss albino mouse assessed as increase in dopamine level in brain at 30 mg/kg, ip by HPLC analysis; settings: route intraperitoneal
[13] = system: Candida albicans; assay: […] at 1000 ug/ml after 24 hrs by agar disc diffusion method; settings: read-out: DIZ; in short: as §1
[14] = system: Mus musculus; assay: Antidepressant activity in Swiss albino mouse assessed as decrease in immobility time at 30 mg/kg, ip administered 30 mins before test measured for 4 mins of total 6 mins test by forced swim test; settings: route intraperitoneal
In short: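 Forced swim test in inbred male Swiss albino mice (20–30 g), groups of 6, acclimatised one week. The 30 mg/kg dose was suspended in 0.5% CMC and given i.p. 30 min before the test; controls received vehicle. Mice swam singly in a glass tank with 15 cm water at 25 ± 3 °C. Immobility was timed over the last 4 min of a 6 min session. Dunnett's test was applied.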

[15] = system: Escherichia coli; assay: Antibacterial activity against Escherichia coli at 500 to 1000 ug/ml after 24 hrs by agar disc diffusion method; in short: as §1
[16] = system: Pseudomonas aeruginosa; assay: Antibacterial activity against Pseudomonas aeruginosa at 500 to 1000 ug/ml after 24 hrs by agar disc diffusion method; in short: as §1
[17] = system: Candida albicans; assay: […] at 500 ug/ml after 24 hrs by agar disc diffusion method; settings: read-out: DIZ; in short: as §1

CN(C)[C@@H]1C(O)=C(C(N)=O)C(=O)[C@@]2(O)C(O)=C3C(=O)c4c(O)cccc4[C@@](C)(O)[C@H]3C[C@@H]12 [TETRACYCLINE]
zone of inhibition at 1000 µg/mL [1]: 20 mm
zone of inhibition at 1000 µg/mL [2]: 22 mm
zone of inhibition at 500 µg/mL [3]: 18 mm
zone of inhibition at 500 µg/mL [4]: 18 mm
zone of inhibition at 1000 µg/mL [5]: 19 mm
zone of inhibition at 500 µg/mL [6]: 13 mm
zone of inhibition at 1000 µg/mL [7]: 23 mm
zone of inhibition at 500 µg/mL [8]: 16 mm

CCCCCCCCCCCCCCCCCc1nnc(-c2ccccc2)o1
zone of inhibition at 1000 µg/mL [1]: 16 mm
Activity [9]: 56.71%
Activity [10]: 94.6%
zone of inhibition at 1000 µg/mL [2]: 17 mm
Activity [11]: 75.78%
Activity [12]: 0.25 ng/mg
zone of inhibition at 1000 µg/mL [13]: 20 mm
zone of inhibition at 500 µg/mL [3]: 14 mm
zone of inhibition at 500 µg/mL [4]: 14 mm
zone of inhibition at 1000 µg/mL [5]: 21 mm
Time [14]: 70 s
zone of inhibition at 500 µg/mL [6]: 13 mm
Activity [15]: 93.3%
Activity [16]: 60.95%
zone of inhibition at 500 µg/mL [17]: 15 mm
zone of inhibition at 1000 µg/mL [7]: 18 mm
zone of inhibition at 500 µg/mL [8]: 16 mm

CCCCCCCCCCCCCCCCCc1nn2c(-c3ccccc3)nnc2s1
zone of inhibition at 1000 µg/mL [1]: 16 mm
Activity [9]: 92.57%
Activity [10]: 79.35%
zone of inhibition at 1000 µg/mL [2]: 19 mm
Activity [11]: 93.88%
Activity [12]: 1.455 ng/mg
zone of inhibition at 1000 µg/mL [13]: 19 mm
zone of inhibition at 500 µg/mL [3]: 16 mm
zone of inhibition at 500 µg/mL [4]: 16 mm
zone of inhibition at 1000 µg/mL [5]: 17 mm
Time [14]: 62.67 s
zone of inhibition at 500 µg/mL [6]: 13 mm
Activity [15]: 84.08%
Activity [16]: 93.88%
zone of inhibition at 500 µg/mL [17]: 15 mm
zone of inhibition at 1000 µg/mL [7]: 19 mm
zone of inhibition at 500 µg/mL [8]: 15 mm

CN(C)CCCN1c2ccccc2CCc2ccc(Cl)cc21 [CLOMIPRAMINE]
Activity [12]: 0.42 ng/mg
Time [14]: 52.97 s

CCCCCCCCCCCCCCCCCc1nnc(-c2ccccc2)n1N
zone of inhibition at 1000 µg/mL [1]: 15 mm
Activity [9]: 65.97%
Activity [10]: 75.78%
zone of inhibition at 1000 µg/mL [2]: 16 mm
Activity [11]: 93.3%
Activity [12]: 0.367 ng/mg
zone of inhibition at 1000 µg/mL [13]: 22 mm
zone of inhibition at 500 µg/mL [3]: 16 mm
zone of inhibition at 500 µg/mL [4]: 13 mm
zone of inhibition at 1000 µg/mL [5]: 18 mm
Time [14]: 68.83 s
zone of inhibition at 500 µg/mL [6]: 12 mm
Activity [15]: 93.3%
Activity [16]: 59.45%
zone of inhibition at 500 µg/mL [17]: 15 mm
zone of inhibition at 1000 µg/mL [7]: 17 mm
zone of inhibition at 500 µg/mL [8]: 13 mm
